# According to the EternaBench riboswitch data:
# Tests used:
# MS2 coat protein [1] = experiment: apparent Kd, MS2 coat protein; higher = weaker binding; RNA-MaP array
# In short: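 Designed RNAs were transcribed in place on an Illumina sequencing chip from sequenced DNA templates. At room temperature and with or without input ligand, they were incubated with fluorescently labeled MS2 coat protein from 1.5 nM to 3 μM, for 0.8–1.5 h at the lowest and 10–20 min at the highest concentrations. Apparent Kd is the median of the binding-curve fits made per cluster, with designs measured on fewer than 10 clusters excluded.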
# MS2 coat protein [2] = experiment: apparent Kd, MS2 coat protein; higher = weaker binding; RNA-MaP array; FMN 200 µM where present
# In short: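 Designs were transcribed by stalled E. coli RNA polymerase on Illumina sequencing-chip clusters. They were titrated with SNAP-549-labelled MS2 coat protein from 0.7 or 1.5 nM, doubling to 3 µM, without and then with constant ligand. Buffer: 100 mM Tris-HCl pH 7.5, 80 mM KCl, 4 mM MgCl2, BSA, DTT, yeast tRNA, Tween-20. Green signal was normalised to red-channel RNA signal and control-cluster median Fmax. Apparent Kd is the median of filtered per-cluster binding-curve fits.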
# [3] = designed as: OFF switch for flavin mononucleotide, no ligand
# [4] = ligand present: flavin mononucleotide, designed as: OFF switch for flavin mononucleotide
# [5] = designed as: ON switch for flavin mononucleotide, no ligand
# [6] = ligand present: flavin mononucleotide, designed as: ON switch for flavin mononucleotide
Sequence,apparent Kd (MS2 coat protein [2]; [5]),apparent Kd (MS2 coat protein [2]; [6]),apparent Kd (MS2 coat protein [2]; [3]),apparent Kd (MS2 coat protein [2]; [4]),also measured
AAAAGAGAAGGAUAUACAGGAAAAGAAAAGAUAUUUCAAUAACAUGAGGAUCACCCAUGUAGAAGGACUAAUAG,–,–,–,–,apparent Kd (MS2 coat protein [1]; [3]): 11.8 nM; apparent Kd (MS2 coat protein [1]; [4]): 9.74 nM
AAAAGGGCAGGAUAUACAUGAGGAUCACCCAUGUUAAAGCCAACAAGAAGUUCCACUGGUAGAAGGGCCAUAGA,–,–,–,–,apparent Kd (MS2 coat protein [1]; [3]): 8.89 nM; apparent Kd (MS2 coat protein [1]; [4]): 8.55 nM
AAACAGGAAGGAUAUACAUGAGGAUCACCCAUGUCAAAUAAAACAAAUAAGCAAGAAUGUAGAAGGACCAAAAU,–,–,–,–,apparent Kd (MS2 coat protein [1]; [3]): 17.2 nM; apparent Kd (MS2 coat protein [1]; [4]): 12.8 nM
AAACAUGAGGAUCACCCAUGUAGAAUAAUCAGACGUUUGAACAGAAGGUGAAAACAAAUAAAACUCAAGGAUAUGUAACUAAAA,–,–,–,–,apparent Kd (MS2 coat protein [1]; [5]): 65.6 nM; apparent Kd (MS2 coat protein [1]; [6]): 52.5 nM
AAACUACGACAUGAGGAUCACCCAUGUACUCCGCUAACUACACAGGAUAUAGUGAGGCCAGAGCUCUAGAAGGGUGUUAAUACG,–,–,–,–,apparent Kd (MS2 coat protein [1]; [5]): 40.3 nM; apparent Kd (MS2 coat protein [1]; [6]): 28.2 nM
AAAGGUCAGGAGAAGGUGCCUCUAUUACGUCGGCAAGGAUAUCCACAGCGGGCGAUUAUGCGUACAUGAGGAUCACCCAUGUUA,–,–,–,–,apparent Kd (MS2 coat protein [1]; [3]): 92.3 nM; apparent Kd (MS2 coat protein [1]; [4]): 43.5 nM
AAAUGCAUUCGAGGAUAUGUCAUGAUGUUGUAAACAGAAGGCGAGGCAUCGACAUGAGGAUCACCCAUGUGCACAGGUAAAAGU,–,–,–,–,apparent Kd (MS2 coat protein [1]; [5]): 37.6 nM; apparent Kd (MS2 coat protein [1]; [6]): 16.4 nM
UUGGACGUCGUAGGAUAUGUAGGAUAUUCCUACAUGAGGAUCACCCAUGUUGCCAUGGAAGAAGGACAGAAGGACGAUGUCCAU,253 nM,4.48 nM,–,–,–
UUGGACGUCGUAGGAUAUGUAGGAUUUUCCUACAUGAGGAUCACCCAUGUUGACAUGGAAGAAGGACAGAAGGACGAUGUCCAU,648 nM,16.3 nM,–,–,–
UUGGACGUGGUAGGAUAUGUAGGAUAUUCCUACAUGAGGAUCACCCAUGUUGACAUGGAAGAAGGACAGAAGGACGAUGUCCAU,112 nM,35 nM,–,–,–
UUGGACUACGUAGGAUAUGUAGGAUAUUCCUACAUGAGGAUCACCCAUGUUAGCAUGUAAGUAGGACAGAAGGACGUGGUCCAU,540 nM,24.9 nM,–,–,–
UUGGAGUACGUAGGAUAUGUAGGAUUUUCCUACAUGAGGAUCACCCAUGUUAGCAUGGAAGAAGGACAGAAGGACGUGCUCCAU,1040 nM,78.1 nM,–,–,–
UUGGGUUUGCGAGGAUAUCGUAUGUGAUUUGAACGAGAAGGCGCUAUUUAAAUUAUUUUAACAUAACAUGAGGAUCACCCAUGU,17.4 nM,16 nM,–,–,–
UUGGUGGUUUCCCGCGCUAAGAUAGGAGAAGGGUGACUGGACAUGAGGAUCACCCAUGUAUCGGCACAGGAUAUCCACAUUAAU,223 nM,334 nM,–,–,–
UUGGUUAUACAAGGAUAUCAAUUAUAUACACAUCCUACAUGAGGAUCACCCAUGUUUUAUUUUUUUGAGAAGGUGUAUUGUCGG,22.4 nM,29 nM,–,–,–
UUGGUUGUCGUAGGAUAUGGAGGAUAUUCCUACAUGAGGAUCACCCAUGUUCGCAUGGAAGAAGGCCAGAAGGACGAUGACCAU,10.4 nM,4.38 nM,–,–,–
UUGGUUGUCGUAGGAUAUGUAGGAUAUUCCUACAUGAGGAUCACCCAUGUUCGCAUGGAAGAAGGACAGAAGGACGAUGACCAC,850 nM,9.19 nM,–,–,–
UUGGUUGUCGUAGGAUAUGUAGGAUAUUCCUACAUGAGGAUCACCCAUGUUCGCAUGGAAGAAGGACAGAAGGACGAUGACCAG,1240 nM,9.67 nM,–,–,–
UUGUUACAUGAGGAUCACCCAUGUGAGGAUAUGGUUCAGUACUGUCAUGUCGCGUACUCCAGAAGGCACAUGUU,–,–,89.7 nM,209 nM,–
UUGUUCUGAGGAUAUACAUGAGGAUCACCCAUGUGUUUCUGCUUGGUGACUAGCGAAUGUAGAAGGCUGUUCUC,–,–,33.6 nM,35.6 nM,–
UUGUUCUGAGGAUAUACAUGAGGAUCACCCAUGUGUUUCUGCUUGGUGUCUAGCGAAUGUAGAAGGCUGUUCUC,–,–,21.7 nM,22.9 nM,–
UUGUUGUAUGUAGGAUAUGCAUAUUAUUAUUAUGCAGAAGGACAUGAGGAUCACCCAUGUAUGUUAUUAUUAUAUGUUAUAUAU,–,–,27.6 nM,35.6 nM,–
UUUAAGAAUGAAGGAUAUCUAAAAGUAAUCUUAAGAGAAGGUCAAUAGAACAUGAGGAUCACCCAUGUUAGAAUAGAUGGGUUU,–,–,96.7 nM,110 nM,–
UUUAAGUCAGGAUAUCGUUAAUUUAAUUGUUUGUUUUAGUUCGAGAAGGGACAUGAGGAUCACCCAUGUAAUUU,–,–,34.3 nM,38.9 nM,–
UUUAAUCGAAACAUGAGGAUCACCCAUGUGUUGUAAUUAACAUAGGAUAUUUGUAUACUUUUAUAAAAGAAGGAUGAUAAUACU,17.8 nM,13 nM,–,–,–
UUUAAUUUAAUUAAGAUCACAUGAGGAUCACCCAUGUAAUUAUAGGAUAUCAGCUCGAAUAGAGCUGAGAAGGAUAAUUACAUA,–,–,89.5 nM,57.7 nM,–
UUUACAUUACGAGGAUAUCAUUUAUUUCAUGUUUGAGAAGGCGUUUUUUUUAUUACCUUACAUGAGGAUCACCCAUGUUUCUUU,35.8 nM,21.8 nM,–,–,–

Sequence,apparent Kd (MS2 coat protein [2]; [5]),apparent Kd (MS2 coat protein [2]; [6]),apparent Kd (MS2 coat protein [2]; [3]),apparent Kd (MS2 coat protein [2]; [4]),also measured
UUUAGUUCAGGAUAUGUAGAUUUUAACAUGAGGAUCACCCAUGUAGAUCCUGAAUUAACUACAGAAGGGAACAUUA,–,–,21.3 nM,75.4 nM,–
UUUAGUUCAGGAUAUGUAGAUUUUAACAUGAGGAUCACCCAUGUAGAUCCUGAUCCUGCUACAGAAGGAAAGAUUU,–,–,26.9 nM,25.5 nM,–
UUUAGUUGCGGGCAGGAUAUGUAUUAAAAUACAUGAGGAUCACCCAUGUGUGGGUAUAACACCCAACAGAAGGGCCAAUCGCGAC,132 nM,18.3 nM,–,–,–
UUUAUAAAGAUAGGAUAUUGUAUAAUAAUUUAAUAAGAAGGAUCACACAUGAGGAUCACCCAUGUAUGAGGAUCACCCAUGUAU,–,–,19.7 nM,20.3 nM,–
UUUAUAAAUUAGAAGGCAUGAUGAAUUACAAUAGACAUGAGGAUCACCCAUGUGUGUUCAUGUCAUGAGGAUAUAGUCAUAUAU,17.5 nM,9.93 nM,–,–,–
UUUAUAAAUUAGAAGGCGAGAUGAAUUACAAUAGACAUGAGGAUCACCCAUGUGUACCCAUGUCUUGAGGAUAUAGUCAUAUAU,132 nM,48 nM,–,–,–
UUUAUACAUGAGGAUCACCCAUGUGAGGAUAUGCUUUAUUAUUAUUAUUAUUAUUAUUGCAGAAGGCACGUUAU,–,–,39.3 nM,54.8 nM,–
UUUAUAUUCAGAGGAUAUUAAUGUAGUAUAACAUAAGAAGGCUGUUUGUUUUGUAAAGUAAUUCUACAUGAGGAUCACCCAUGU,21.4 nM,16.2 nM,–,–,–
UUUAUGUGAGGAUAUCAGUAGUAAAAAAAUAAAAUUACUACUGAGAAGGCACAUGAGGAUCACCCAUGUGCUUC,–,–,19.5 nM,15.1 nM,–
UUUCUUGGGCAAGGAUAUCCUGUGCGGUUCCGGCUCGUGUCUGUCACAUGAGGAUCACCCAUGUGGGAGAAGGUGCCUGCGGUA,–,–,6.41 nM,6.77 nM,–
UUUGAAUUGCAAGGAUAUCUUAUUUAGAUUUUAAGAGAAGGUGCUUUACAGUUACAUGAGGAUCACCCAUGUCUUUCUUUUUAU,24.8 nM,20 nM,–,–,–
UUUGAUAGCACAGGAUAUUGUCAUUUGAGUUGUCAAGAAGGGUGUACAUGAGGAUCACCCAUGUAAUGGUUGCCUCGCUGACUU,–,–,175 nM,279 nM,–
UUUGGUUGUGUAGGAUAUGUGUGGCGGGCUGGCACAGAAGGACAUGAGGAUCACCCAUGUGGUUUGGGUUGGGUGGUUGGCCCG,–,–,943 nM,771 nM,–
UUUGUUUUGCAAGGAUAUGUUUAAUUUUAUUUUCCUUACACAUGAGGAUCACCCAUGUUAUUCUUACAGAAGGUGCGUAAUUUG,–,–,165 nM,166 nM,–
UUUUAACAUGAGGAUCACCCAUGUGAGGAUAUCGAAAUUUAUAUUAAUAUUAAUAAUACGAGAAGGCACAUUUU,–,–,80.7 nM,79.8 nM,–
UUUUAACAUGAGGAUCACCCAUGUGAGGAUAUCGAAAUUUAUAUUAAUAUUUAUAAUACGAGAAGGCACAUUUU,–,–,85 nM,90.6 nM,–
UUUUAACAUGAGGAUCACCCAUGUGAGGAUAUCGAAAUUUAUAUUUAUAUUAAUUUAACGAGAAGGCACAUUUU,–,–,91.2 nM,114 nM,–
UUUUAGCAGUCAGGAUAUGCAACGCACAACGACGCAGAAGGGACAUGAGGAUCACCCAUGUUAUGGUUCUGGUACUAUGACGUU,–,–,18.1 nM,24.6 nM,–
UUUUAGUAAGGAUAUGCGUAGAUCUCGGAAACGAGAUCUACGCAGAAGGUACAUGAGGAUCACCCAUGUAGAUU,–,–,17.4 nM,22.3 nM,–
UUUUAGUGAGGAUAUACAUUUUUUUAAUUAUUUAUAAUAUUACAUGAGGAUCACCCAUGUAGAAGGCACAUUUU,–,–,24.3 nM,22.4 nM,–
UUUUAUUAGUAAGGAUAUACUAGCGAUUAGCUUGUAGAAGGUACAGUCUUAUGUAUAACAUGUUAACAUGAGGAUCACCCAUGU,59.5 nM,36.1 nM,–,–,–
UUUUCGGCAGGAUAUACAUGAGGAUCACCCAUGUAAAUUUUUCGUUUAACUUGAAUGUGUAGAAGGGCCAUUUU,–,–,23.3 nM,23.6 nM,–
UUUUUACAUGAGGAUCACCCAUGUGAGGAUAUGGUUUCGCUGGCCGUAGCCAGUGGAACCAGAAGGCGCGUGAU,–,–,95 nM,136 nM,–
UUUUUAUUUGCAGGAUAUUGUAUUUUAUUACAUCAAGAAGGGCAUUACAUGAGGAUCACCCAUGUCAUCCUAUGGUUAACUAGU,–,–,9.62 nM,9.77 nM,–
UUUUUGUCAGAGGAUAUCAUAGUCAGUUUUAAGUGAGAAGGUUGAACAUGAGGAUCACCCAUGUGACCUUGGUG,–,–,23.6 nM,21.6 nM,–
UUUUUGUCAGGAUAUGAGUCGUAGAACAAUAGUACUACGUCUCAGAAGGGACAUGAGGAUCACCCAUGUGCCUC,–,–,26 nM,143 nM,–
UUUUUGUGAGGAUAUCAGUAGUAGAACAAUAGUACUACUACUGAGAAGGCACAUGAGGAUCACCCAUGUUCCUC,–,–,58.1 nM,325 nM,–
